Calls of active or inactive are those of the source.
Key:
Staphylococcus aureus [1] = experiment: Antibacterial activity against multidrug resistant Staphylococcus aureus ATCC BAA-44 at >100 uM passaged for 12 days in fresh liquid media supplemented with compound; format: functional, organism-based
Staphylococcus aureus [2] = experiment: Antibacterial activity against multidrug resistant Staphylococcus aureus ATCC BAA-44 after 6 to 8 hrs; format: functional, organism-based
[3] = Binding affinity to Escherichia coli GroEL expressed in Escherichia coli DH5alpha by ITC assay
Procedure, shortened: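 ITC at 20°C: 400 µM GroEL (monomer) in syringe titrated into 50 µM compound in cell, matched buffer 20 mM HEPES pH 7.4, 50 mM KCl, 10 mM MgCl₂, 1% DMSO; 0.4 µL first injection discarded, then 2.0 µL injections at 3-min intervals, 600 rpm. Single-site fit gave Kd, n, ΔH, ΔS; five or six replicates.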

E. coli GroEL/ES [4] = molecular target: T1, E. coli GroEL/ES (Escherichia coli, UniProt P0A6F5); experiment: Inhibition of Escherichia coli GroEL expressed in Escherichia coliDH5alpha/Escherichia coli GroES expressed in Escherichia coli BL21 (DE3) assessed as reduction in GroEL/GroES-mediated denatured MDH refolding by measuring MDH enzyme activity using sodium mesoxalate as substrate after 20 to 40 mins by spectrometric analysis
T1 sequence (P0A6F5 whole entry, looked up): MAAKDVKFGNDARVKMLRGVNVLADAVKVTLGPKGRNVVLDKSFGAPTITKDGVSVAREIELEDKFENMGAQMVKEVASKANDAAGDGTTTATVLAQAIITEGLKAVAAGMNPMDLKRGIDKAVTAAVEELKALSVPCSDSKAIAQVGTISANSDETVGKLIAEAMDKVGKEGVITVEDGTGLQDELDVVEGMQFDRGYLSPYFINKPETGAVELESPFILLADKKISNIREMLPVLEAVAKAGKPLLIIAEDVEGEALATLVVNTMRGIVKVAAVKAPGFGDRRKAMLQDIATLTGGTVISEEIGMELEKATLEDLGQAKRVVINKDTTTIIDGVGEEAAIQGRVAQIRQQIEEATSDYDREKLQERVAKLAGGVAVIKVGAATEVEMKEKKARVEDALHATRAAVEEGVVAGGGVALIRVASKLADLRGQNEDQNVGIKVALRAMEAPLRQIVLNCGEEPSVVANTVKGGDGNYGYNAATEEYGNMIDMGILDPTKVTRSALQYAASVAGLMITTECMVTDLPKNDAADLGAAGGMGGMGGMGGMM
Procedure, shortened: (§1)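 Coupled refolding assay: denatured rhodanese or MDH refolded by GroEL/ES (50 nM GroEL tetradecamer, 700 nM subunits), read-out via enzymatic activity of refolded substrate; counter-screened against native enzyme activity. IC₅₀ as back-calculated mean of log-transformed replicate values.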

E. coli GroEL/ES [5] = molecular target: T1, E. coli GroEL/ES; experiment: Inhibition of Escherichia coli GroEL expressed in Escherichia coli DH5alpha/Escherichia coli GroES expressed in Escherichia coli BL21 (DE3) assessed as reduction in GroEL/GroES-mediated denatured rhodanese refolding by measuring rhodanese enzyme activity after 45 mins by spectrometric analysis; procedure, shortened: as §1
[6] = Inhibition of refolded MDH (unknown origin) preincubated with Escherichia coli GroEL/GroES for 45 mins using sodium mesoxalate as substrate by spectrometric analysis; design: species or system Homo sapiens
Procedure, shortened: (§2)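 Chaperonin-mediated refolding of denatured MDH, coupled to MDH enzymatic activity as the reporter. Human HSP60/10 (HSP60 without its 26-residue mitochondrial signal peptide) or E. coli GroEL/ES was used, with GroEL tetradecamer at 50 nM (700 nM subunits) during the refolding cycle. IC50s from replicate dose-response curves were averaged as logs after ROUT outlier removal.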

[7] = Cytotoxicity against human THLE3 cells after 48 hrs by Alamar blue assay; format: cell-based
Procedure, shortened: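 THLE-3 cells, grown in BEBM with the BEGM kit and 10% FBS, were seeded at 1,500 cells/well and allowed 24 h at 37°C, 5% CO2. Compounds were then added at 100 µM to 46 nM final (3-fold steps, 0.1% DMSO) for 48 h. […] CC50 is the log-average of at least triplicate runs.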

[8] = molecular target: T2, Thiosulfate sulfurtransferase (Homo sapiens, UniProt Q16762); experiment: Inhibition of refolded rhodanese (unknown origin) preincubated with Escherichia coli GroEL/GroES for 60 mins by measuring […] after 20 to 40 mins by spectrometric analysis
T2 sequence (Q16762 whole entry): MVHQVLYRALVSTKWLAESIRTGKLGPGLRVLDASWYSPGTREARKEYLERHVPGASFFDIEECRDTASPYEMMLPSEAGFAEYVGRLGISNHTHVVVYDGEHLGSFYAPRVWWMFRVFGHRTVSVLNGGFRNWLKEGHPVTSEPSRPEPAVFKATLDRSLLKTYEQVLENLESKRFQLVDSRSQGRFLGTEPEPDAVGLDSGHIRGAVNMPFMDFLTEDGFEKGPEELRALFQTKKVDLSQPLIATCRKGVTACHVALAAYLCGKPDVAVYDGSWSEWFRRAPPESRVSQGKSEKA

HSP60/HSP10 = HSP60/HSP10 (Homo sapiens, UniProt P10809); experiment: Inhibition of human N-terminal octa-His-tagged HSP60 expressed in Escherichia coli Rosetta(DE3) pLysS/human HSP10 expressed in Escherichia coli Rosetta(DE3) assessed as reduction in HSP60/HSP10-mediated denatured MDH refolding by measuring MDH enzyme activity using sodium mesoxalate as substrate after 40 to 60 mins by spectrometric analysis; procedure, shortened: as §2
Chain of HSP60/HSP10 (P10809 whole entry): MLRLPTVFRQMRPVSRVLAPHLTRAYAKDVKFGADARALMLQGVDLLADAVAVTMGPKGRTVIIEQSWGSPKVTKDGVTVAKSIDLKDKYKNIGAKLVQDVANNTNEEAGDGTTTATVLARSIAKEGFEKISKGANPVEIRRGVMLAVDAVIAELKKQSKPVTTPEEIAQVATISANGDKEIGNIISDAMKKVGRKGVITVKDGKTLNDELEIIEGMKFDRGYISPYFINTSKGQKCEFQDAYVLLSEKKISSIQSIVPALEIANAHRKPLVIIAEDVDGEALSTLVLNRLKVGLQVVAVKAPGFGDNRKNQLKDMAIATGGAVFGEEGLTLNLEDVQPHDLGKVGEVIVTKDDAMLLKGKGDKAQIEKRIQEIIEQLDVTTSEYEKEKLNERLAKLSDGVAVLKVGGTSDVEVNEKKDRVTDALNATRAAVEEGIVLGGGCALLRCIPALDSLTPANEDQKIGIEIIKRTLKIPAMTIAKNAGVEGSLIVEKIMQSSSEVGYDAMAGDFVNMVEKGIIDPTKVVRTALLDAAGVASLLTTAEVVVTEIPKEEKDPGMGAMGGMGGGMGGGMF
Chain of HSP60/HSP10 (P61604 whole entry, further chain): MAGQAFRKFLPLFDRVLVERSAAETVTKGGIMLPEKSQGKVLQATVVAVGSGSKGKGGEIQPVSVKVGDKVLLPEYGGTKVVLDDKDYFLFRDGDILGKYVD

Klebsiella pneumoniae = experiment: Antibacterial activity against Klebsiella pneumoniae ATCC 13883 after 6 to 8 hrs; format: functional, organism-based
Procedure, shortened: (§3)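 Stagnant liquid-culture proliferation assay at 37°C in broth cation-adjusted with 25 mg/L Ca²⁺ and 12.5 mg/L Mg²⁺, with compounds stamped into the wells. […] OD600 turbidity was read at 6–8 h (K. pneumoniae, E. cloacae, P. aeruginosa) or 24 h (A. baumannii). EC50 came from non-linear regression, averaged in log form over replicates.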

Acinetobacter baumannii = experiment: Antibacterial activity against Acinetobacter baumannii ATCC 19606 after 24 hrs; format: functional, organism-based; conditions: for Activity: ATCC 19606 = CIP 70.34 = JCM 6841; procedure, shortened: as §3
Pseudomonas aeruginosa = experiment: Antibacterial activity against Pseudomonas aeruginosa ATCC 10145 after 6 to 8 hrs; format: functional, organism-based; procedure, shortened: as §3
Enterobacter cloacae = experiment: Antibacterial activity against Enterobacter cloacae subsp. cloacae ATCC 13047 after 6 to 8 hrs; format: functional, organism-based; procedure, shortened: as §3
Staphylococcus aureus [9] = experiment: Antibacterial activity against multidrug resistant Staphylococcus aureus ATCC BAA-44 at >100 uM passaged for 12 days in fresh liquid media supplemented with compound followed by re-culturing for 24 hrs on agar and another 24 hrs in liquid medium; format: functional, organism-based
Procedure, shortened: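 After 12-day serial passage under compound, resistant culture regrown without inhibitor 24 h on agar then 24 h in liquid medium, then retested for growth inhibition; % growth inhibition averaged (±SD) from 4 replicates.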

[10] = Selectivity index, ratio of CC50 for human THLE3 cells to EC50 for multidrug resistant Staphylococcus aureus ATCC BAA-44; format: toxicity; conditions: read-out: Ratio CC50/EC50

Row | SMILES | EC50 (Staphylococcus aureus [2]) | IC50 [6] | CC50 at 48 h [7] | IC50 [8] | IC50 (HSP60/HSP10) | Activity (Klebsiella pneumoniae) | Activity (Acinetobacter baumannii) | Activity (Pseudomonas aeruginosa) | Activity (Enterobacter cloacae) | other results
1 | NCc1ccc(S(=O)(=O)Nc2ccc(-c3nc4cc(NS(=O)(=O)c5ccc(Cl)s5)ccc4o3)cc2)cc1 | 19 µM | – | – | – | – | – | – | – | – | Activity (Staphylococcus aureus [1]): Active; Kd [3]: 0.036 µM; IC50 (E. coli GroEL/ES [4]): 1.3 µM; IC50 (E. coli GroEL/ES [5]): 3.2 µM
2 | O=S(=O)(Nc1ccc2oc(-c3ccc(NS(=O)(=O)c4ccc(Cl)s4)cc3)nc2c1)c1cccc(C(F)(F)F)c1 | 1.1 µM | 43 µM | 36 µM | > 100 µM | 5 µM | – | – | – | – | IC50 (E. coli GroEL/ES [4]): 6.7 µM
3 | O=[N+]([O-])c1ccc(S(=O)(=O)Nc2ccc(-c3nc4cc(NS(=O)(=O)c5ccc([N+](=O)[O-])cc5)ccc4o3)cc2)cc1 | 7.3 µM | > 63 µM | 47 µM | > 100 µM | 51 µM | inactive | inactive | inactive | inactive | –
4 | O=[N+]([O-])c1cc(S(=O)(=O)Nc2ccc3oc(-c4ccc(NS(=O)(=O)c5ccc(Cl)s5)cc4)nc3c2)ccc1Cl | 0.97 µM | 37 µM | 11 µM | > 100 µM | 1 µM | – | – | – | – | IC50 (E. coli GroEL/ES [5]): 1 µM
5 | O=S(=O)(Nc1ccc2oc(-c3ccc(NS(=O)(=O)c4cccc5nonc45)cc3)nc2c1)c1ccc(Cl)s1 | 4.5 µM | > 63 µM | 69 µM | 72 µM | 11 µM | – | – | – | – | –
6 | O=S(=O)(Nc1ccc(-c2nc3cc(NS(=O)(=O)c4ccc(Cl)s4)ccc3o2)cc1)c1cccc(C(F)(F)F)c1 | 2.3 µM | > 63 µM | 27 µM | > 100 µM | – | – | – | – | – | –
7 | NCc1ccc(S(=O)(=O)Nc2ccc3oc(-c4ccc(NS(=O)(=O)c5ccc(Cl)s5)cc4)nc3c2)cc1 | – | – | – | – | – | – | – | – | – | Kd [3]: 0.15 µM; IC50 (E. coli GroEL/ES [4]): 3.1 µM
8 | O=S(=O)(Nc1ccc(-c2nc3cc(NS(=O)(=O)c4ccc(Cl)s4)ccc3o2)cc1)c1ccc(Cl)c(C(F)(F)F)c1 | 2 µM | > 63 µM | 22 µM | > 100 µM | 6.1 µM | – | – | – | – | EC50 (Acinetobacter baumannii; ATCC 19606 = CIP 70.34 = JCM 6841, 24 h): 37 µM
9 | O=S(=O)(Nc1ccc(-c2nc3cc(NS(=O)(=O)c4ccc(Cl)s4)ccc3o2)cc1)c1ccc(Cl)s1 | 4.6 µM | 52 µM | 49 µM | > 100 µM | 5.9 µM | – | – | – | – | –
10 | O=S(=O)(Nc1ccc(-c2nc3cc(NS(=O)(=O)c4cccc(C(F)(F)F)c4)ccc3o2)cc1)c1cccc(C(F)(F)F)c1 | 2 µM | > 63 µM | 24 µM | > 100 µM | 58 µM | inactive | inactive | inactive | inactive | –
11 | O=[N+]([O-])c1cc(S(=O)(=O)Nc2ccc(-c3nc4cc(NS(=O)(=O)c5ccc(Cl)s5)ccc4o3)cc2)ccc1Cl | 1.7 µM | 34 µM | 17 µM | 53 µM | 2.1 µM | – | – | – | – | Activity (Staphylococcus aureus [9]): Active; selectivity ratio [10]: 10; IC50 (E. coli GroEL/ES [4]): 1.5 µM; IC50 (E. coli GroEL/ES [5]): 2 µM
12 | O=S(=O)(Nc1ccc(-c2nc3cc(NS(=O)(=O)c4ccccc4Br)ccc3o2)cc1)c1ccccc1Br | – | – | – | – | – | inactive | inactive | inactive | inactive | –
13 | O=S(=O)(Nc1ccc(-c2nc3cc(NS(=O)(=O)c4ccc(Cl)cc4)ccc3o2)cc1)c1ccc(Cl)cc1 | 3.5 µM | > 63 µM | 18 µM | > 100 µM | – | inactive | inactive | inactive | inactive | –
14 | O=S(=O)(Nc1ccc(-c2nc3cc(NS(=O)(=O)c4ccc(C(F)(F)F)cc4)ccc3o2)cc1)c1ccc(C(F)(F)F)cc1 | – | – | – | – | – | inactive | inactive | inactive | inactive | –
15 | COc1ccc(S(=O)(=O)Nc2ccc(-c3nc4cc(NS(=O)(=O)c5ccc(OC)cc5)ccc4o3)cc2)cc1 | – | – | – | – | – | inactive | inactive | inactive | inactive | –
16 | N#Cc1ccc(S(=O)(=O)Nc2ccc(-c3nc4cc(NS(=O)(=O)c5ccc(C#N)cc5)ccc4o3)cc2)cc1 | – | – | – | – | – | inactive | inactive | inactive | inactive | –
17 | O=S(=O)(Nc1ccc2oc(-c3ccc(NS(=O)(=O)c4ccc(Cl)s4)cc3)nc2c1)c1ccc(Cl)c(C(F)(F)F)c1 | 2.2 µM | 40 µM | 27 µM | > 100 µM | 2.4 µM | – | – | – | – | –
18 | O=S(=O)(Nc1ccc2oc(-c3ccc(NS(=O)(=O)c4ccc(Cl)s4)cc3)nc2c1)c1ccc(Cl)c(Cl)c1 | 0.53 µM | > 63 µM | 24 µM | > 100 µM | 4.7 µM | – | – | – | – | selectivity ratio [10]: 46; IC50 (E. coli GroEL/ES [4]): 5.1 µM; IC50 (E. coli GroEL/ES [5]): 6.4 µM
19 | Cc1cccc(S(=O)(=O)Nc2ccc(-c3nc4cc(NS(=O)(=O)c5cccc(C)c5)ccc4o3)cc2)c1 | – | – | – | – | – | inactive | inactive | inactive | inactive | –
20 | O=S(=O)(Nc1ccc(-c2nc3cc(NS(=O)(=O)c4ccccc4F)ccc3o2)cc1)c1ccccc1F | – | – | – | – | – | inactive | inactive | inactive | inactive | –

Reference: ChEMBL document CHEMBL4152346, “Sulfonamido-2-arylbenzoxazole GroEL/ES Inhibitors as Potent Antibacterials against Methicillin-Resistant Staphylococcus aureus (MRSA)” (J Med Chem, 2018)
